A selection: hits, their analogues and other compounds. The true share with any hit is near 1.8%.
NPY Y2 blocker – antagonists of human neuropeptide Y receptor Y2. inhibition, % at 2.7 µM. NPY-Y2 expressing cells, antagonist mode. AID 793. P49146. actives 0.99% (n = 140,000); in the data active means inhibition above about 17%;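 further: 0% = vehicle with agonist challenge and 100% = reference antagonist with challenge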
Target sequence (P49146 whole entry, looked up): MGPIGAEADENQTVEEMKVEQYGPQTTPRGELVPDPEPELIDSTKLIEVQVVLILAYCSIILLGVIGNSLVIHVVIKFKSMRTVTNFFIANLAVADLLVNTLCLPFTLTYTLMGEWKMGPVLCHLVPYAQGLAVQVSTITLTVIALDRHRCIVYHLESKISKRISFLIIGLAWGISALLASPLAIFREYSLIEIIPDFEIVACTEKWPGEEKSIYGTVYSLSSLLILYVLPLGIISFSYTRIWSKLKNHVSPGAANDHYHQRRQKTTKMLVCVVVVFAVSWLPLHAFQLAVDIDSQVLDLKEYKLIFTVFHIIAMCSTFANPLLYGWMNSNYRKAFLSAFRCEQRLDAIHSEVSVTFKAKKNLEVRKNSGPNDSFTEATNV
NPY-Y1 antag – NPY-Y1 (human) receptor antagonism; P25929; AID 1040; actives 1% (n = 200,000); inhibition, % at 3.6 µM; HEK293-CNG Y1 cells, membrane potential fluorescence; NPY at EC95, then isoproterenol;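 active means inhibition above the campaign mean inhibition of all tested compounds plus 3 SD, cut at about 20% in these data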;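 further: 0% = DMSO wells given NPY plus isoproterenol and 100% = isoproterenol alone without NPY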
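Material: HEK293 Y1/CNG channel cell line | Also added: NPY (25 nM), isoproterenol (1 µM), Ro 20-1724 (25 µM) | Compound: One concentration, 3.6 µM, in 0.4% DMSO | Schedule: 3 h dye uptake, 1 h room-temperature compound, 45 min post-isoproterenol | Signal: Membrane-potential fluorescent dye readout | Read-out: % inhibition of NPY effect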
NPY-Y1 PAM-ag – potentiates or activates human NPY-Y1 receptor; P25929; NPY-Y1 expressing cells, potentiator/agonist activation; activation, % at 3.6 µM; actives 0.37% (n = 220,000); in the data active means activation above about 33%, passing the limit was not always enough;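 further: cells stimulated with NPY at EC10 then isoproterenol at EC100; 0% = low agonist plus stimulus and 100% = saturating agonist plus stimulus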
NPY2 pot ag – human NPY-Y2 potentiation or agonism, primary screen; cells expressing NPY-Y2, potentiator/agonist read-out; activation, % at 3.6 µM; actives 0.45% (n = 220,000); P49146; AID 1359; in the data active means activation above about 27%;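 further: cells stimulated with NPY near EC25 plus isoproterenol at EC100; 0% = vehicle plus submaximal agonist and 100% = vehicle plus saturating agonist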
NPY-Y2 pot conf – human NPY-Y2 potentiation or agonism, confirmation. shares compounds with NPY2 pot ag. cell-based NPY-Y2 potentiator/agonist assay. activation, % at 3.6 µM. actives 20% (n = 450). AID 1539; in the data active means activation above about 33%
NPY-Y1 counter – NPY-Y1 potentiation or agonism as NPY-Y2 counter-screen. activation, % at 3.6 µM. actives 20% (n = 450). Y1 HEK293-CNG cells, membrane potential fluorescence. AID 1651. shares compounds with NPY2 pot ag; in the data active means activation above about 45%;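 further: cells stimulated with submaximal NPY then isoproterenol with phosphodiesterase inhibitor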
NPY-Y1 ag 2 – activates human NPY-Y1, counter-screen for NPY-Y2 potentiators; activation, % at 3.6 µM; shares compounds with NPY2 pot ag; HEK293 Y1-CNGC, membrane potential fluorescence, agonism; actives 37% (n = 450);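 active means activation above the mean of DMSO-only control wells plus 3 SD, cut at about 18% in these data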;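 further: cells stimulated with 1 µM isoproterenol plus the PDE inhibitor Ro 20-1724; 0% = isoproterenol with DMSO and no NPY and 100% = 40 nM NPY; Y1 agonists lower the membrane potential dye signal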
CNGC inhibitor – cyclic nucleotide gated channel inhibition as counter-screen; inhibition, % at 3.6 µM; shares compounds with NPY2 pot ag; HEK293-CNG parental, isoproterenol cAMP, membrane potential fluorescence; actives 32% (n = 450);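 active means inhibition above the control-well mean plus 3 SD of those wells, cut at about 22% in these data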;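 further: 0% = DMSO with isoproterenol and 100% = DMSO without isoproterenol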
Y2 agonist ctr – NPY-Y2 agonism, counter-screen for Y2 potentiators; actives 56% (n = 450); activation, % at 3.6 µM; shares compounds with NPY2 pot ag; AID 1710; HEK293 Y2/CNGC cells, membrane potential fluorescence, agonist mode;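 active means activation above the mean of solvent-only control wells plus 3 SD, cut at about 10% in these data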;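 further: cells stimulated by isoproterenol with no NPY added so direct agonism is tested; 0% = DMSO with isoproterenol alone and 100% = NPY at EC100 plus isoproterenol; agonism lowers probe fluorescence through less cAMP and CNG channel opening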
Active calls of the source: *; nt = not tested or not shown.

SMILES	NPY Y2 blocker	NPY-Y1 antag	NPY-Y1 PAM-ag	NPY2 pot ag	NPY-Y2 pot conf	NPY-Y1 counter	NPY-Y1 ag 2	CNGC inhibitor	Y2 agonist ctr
CCc1c(C)nn(C(=O)/C(C#N)=C\N(C)C)c1C	nt	-2	3	-4	nt	nt	nt	nt	nt
CCOC(=O)C1CCN(C(=O)CCS(=O)(=O)c2ccc3c(c2)CCN3C(=O)CC)CC1	nt	-1	26	15	nt	nt	nt	nt	nt
CCOC(=O)Cn1c(-c2ccccc2)nc2ccccc2c1=O	6	5	5	-9	nt	nt	nt	nt	nt
CCC(C)N(C)C1CCN(C(=S)Nc2cccc(OC)c2)CC1 (centres undefined)	nt	-2	0	82*	-3	3	-4	3	8
CCCn1c(CCC(=O)O)nc2cc(S(N)(=O)=O)ccc21	nt	nt	7	104*	-3	-2	-16	0	-11
CC(=O)c1ccc(NC(=O)COC(=O)c2ccccc2N=Nc2ccc(N(C)C)cc2)cc1	-6	-3	33	44*	48*	62*	50*	44*	41*
N=c1c(-c2nc3ccccc3[nH]2)cc(C(=O)c2ccco2)nn1-c1ccccc1	-1	-1	12	38*	83*	108*	80*	73*	80*
COc1ccc(Cn2c(-c3ccc(C)cc3)nc3c(c(=O)c4ccccc4n3C)c2=O)cc1	7	6	-19	-4	nt	nt	nt	nt	nt
C=CCc1ccccc1OCC(O)CN1CCN(c2ccc(C)cc2)CC1 (centres undefined)	7	-5	45	44*	28	31	55*	0	47*
CC(C)NC(=O)CSc1nc(N)c(NC(=O)c2ccco2)c(=O)[nH]1	nt	1	8	13	nt	nt	nt	nt	nt
O=C(COc1cccc2ccccc12)NCc1cccnc1	nt	3	-14	-8	nt	nt	nt	nt	nt
Cc1c(C(C)C)c(=O)n(-c2ccc(S(=O)(=O)NCc3ccccc3)cc2)n1C	nt	-1	-23	35*	2	-40	-28	-9	1
Cc1ccc(NC(=O)c2ccccc2NS(=O)(=O)c2ccc(Cl)s2)cc1	8	-3	21	43*	-16	-60	-45	-22	-17
COC(=O)[C@@]1(Cc2ccc(OC)cc2)[C@H]2c3cc(C(=O)N4CCCC4)n(Cc4ccc(OC)c(OC)c4)c3C[C@H]2CN1C(=O)c1ccccc1	12	10	-23	-9	nt	nt	nt	nt	nt
COc1ccc(NC(=O)c2c(OC)cccc2OC)c(OC)c1	-1	0	1	28*	9	10	14	13	17*
COc1ccc2c(c1OC)C(=O)N1N=C(c3ccc(-c4ccccc4)cc3)CC21 (centres undefined)	nt	3	8	3	nt	nt	nt	nt	nt
Cc1cc(C(=O)COC(=O)CN=C2NS(=O)(=O)c3ccccc32)c(C)n1CCc1ccc(Cl)cc1	2	0	-7	4	nt	nt	nt	nt	nt
N#C/C(=C\Nc1ccccc1O)c1nc2ccccc2o1	0	2	15	31*	25	37	29*	34*	18*
Cc1nc2ccc(Nc3ccncc3)cc2s1	nt	4	-8	-14	nt	nt	nt	nt	nt
O=C(COC(=O)c1cc[n+]([O-])cc1)Nc1ccc([N+](=O)[O-])cc1Cl	nt	-2	0	-10	nt	nt	nt	nt	nt
Cc1cc(N)n2ncc(-c3ccc(Cl)cc3)c2n1	-6	-14	48	37*	32	52*	40*	39*	44*
Cc1ccc(NC(=S)N(Cc2ccc(Br)cc2)Cc2ccc(C(=O)O)cc2)cc1C	nt	2	1	8	nt	nt	nt	nt	nt
O=C(CN1CCCC1)Nc1ccc(-c2nc3cc(NC(=O)CN4CCCC4)ccc3o2)cc1	10	17	-61	-17	nt	nt	nt	nt	nt
CCCN1C2CCCC1CC(NC(=O)Nc1ccc(C(C)C)cc1)C2 (centres undefined)	0	-7	14	34*	22	30	19*	28*	24*
Cc1nn(CCCC(=O)Nc2c(F)cc(F)cc2Br)c(C)c1[N+](=O)[O-]	nt	3	5	-1	nt	nt	nt	nt	nt
SMILES	NPY Y2 blocker	NPY-Y1 antag	NPY-Y1 PAM-ag	NPY2 pot ag	NPY-Y2 pot conf	NPY-Y1 counter	NPY-Y1 ag 2	CNGC inhibitor	Y2 agonist ctr
CCc1cc[n+](/C(C(=S)Nc2cccc(C)c2)=C(/[O-])c2ccc(C)c([N+](=O)[O-])c2)cc1	3	-3	39	42*	4	11	9	15	15*
Cc1ccc(NC(=O)CN(C)CC(=O)Nc2ccccc2Oc2ccccc2)cc1	nt	10	0	-9	nt	nt	nt	nt	nt
CC1(C)[C@H]2CC[C@]1(C)[C@@H](OC(=O)C[N+]1(C)CCOCC1)C2	nt	nt	17	17	nt	nt	nt	nt	nt
COC(=O)c1ccc(NC(=O)CSc2nnc(C(C)NC(=O)c3ccccc3Cl)n2C)cc1 (centres undefined)	-4	-1	33	37*	10	16	17	10	28*
C=CCn1c(SCC(=O)Nc2sccc2C(N)=O)nc2ccccc2c1=O	3	3	-3	7	nt	nt	nt	nt	nt
CC(C)C(=O)c1ccc(O)c(O)c1	nt	nt	3	-11	nt	nt	nt	nt	nt
Cc1ccc(NS(=O)(=O)c2ccc(C(=O)N3CCN(c4ncccn4)CC3)cc2)cc1	nt	-1	8	35*	-5	-19	-20	-10	-13
Cc1cc(Br)ccc1NC(=O)CN1C(=S)NC(C)(C)CC1C (centres undefined)	nt	0	11	2	nt	nt	nt	nt	nt
CC(C)C(=O)Nc1ccc(N2CCN(c3ccc(F)cc3)CC2)cc1	nt	16	-2	31*	1	13	3	4	-3
CCn1c2ccccc2c2cc(NC(=O)CN(C)CC(=O)Nc3ccc(N4CCOCC4)cc3)ccc21	nt	-2	32	27*	20	30	15	15	18*
CCn1cc(CNC(=O)/C=C/c2ccc([N+](=O)[O-])cc2)cn1	1	1	-2	0	nt	nt	nt	nt	nt
CNC[C@H](O)c1ccc(O)c(O)c1	1	-3	61	60*	59*	48*	71*	58*	49*
COc1ccc(NS(=O)(=O)c2ccc(OC)c(N(C)S(=O)(=O)c3ccc(Cl)cc3)c2)cc1	3	4	-10	35*	-2	-31	-22	-9	-3
COc1ccc(OC)c(-n2c(-c3cc(-c4ccccc4)n[nH]3)n[nH]c2=S)c1	2	9	-16	-10	nt	nt	nt	nt	nt
NC(=NCCc1c[nH]c2ccccc12)NC(=O)c1ccc(Cl)cc1	nt	-1	27	28*	26	30	39*	37*	42*
Cc1cccc(C)c1NS(=O)(=O)c1ccc(NC(=O)c2ccc(Cl)c([N+](=O)[O-])c2)cc1	-1	-11	29	38*	35*	41	37*	29*	43*

High-throughput results from PubChem BioAssay.
